Source: ChEMBL document CHEMBL2417469, “Synthesis of novel analogs of 2-pyrazoline obtained from [(7-chloroquinolin-4-yl)amino]chalcones and hydrazine as potential antitumor and antimalarial agents” (Eur J Med Chem, 2013)

How the values were obtained:
Type in all cases: functional
SNB-19 = test: Cytotoxicity against human SNB19 cells after 48 hrs by SRB assay; conditions: SNB-19, 48 h
Procedure, shortened: (§1)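 NCI 60-cell screen. Cells grew 24 h (37 °C, 5% CO2) before compound was added. Compounds were in DMSO and diluted in medium with gentamicin, then tested at five levels (100, 10, 1.0, 0.1, 0.01 µM) with 48 h continuous exposure. Adherent cells were fixed with TCA (10% final) and stained with 0.4% SRB, absorbance read at 515 nm. A time-zero plate was included. LC50 is the concentration giving 50% loss of protein relative to time zero.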

SW-620 = test: Cytotoxicity against human SW620 cells after 48 hrs by SRB assay; conditions: SW-620, 48 h; procedure, shortened: as §1
Hs-578T = test: Cytotoxicity against human Hs578T cells after 48 hrs by SRB assay
Procedure, shortened: (§2)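 NCI 60-cell-line screen. Cells preincubated 24 h at 37 °C, 5% CO2; time-zero plates TCA-fixed. Compounds dissolved in DMSO and tested at five concentrations (100, 10, 1.0, 0.1, 0.01 µM) for 48 h continuous exposure. Adherent cells fixed with cold TCA (10% final), then SRB stained; absorbance at 515 nm. GI50, TGI and LC50 calculated from growth relative to time-zero and untreated controls.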

MDA-MB-231 = test: Cytotoxicity against human MDA-MB-231 cells after 48 hrs by SRB assay; conditions: MDA-MB-231, 48 h; procedure, shortened: as §2
MDA-MB-435 = test: Cytotoxicity against human MDA-MB-435 cells after 48 hrs by SRB assay; conditions: MDA-MB-435, 48 h; procedure, shortened: as §2
T47D = test: Cytotoxicity against human T47D cells after 48 hrs by SRB assay; procedure, shortened: as §1
HCC 2998 = test: Cytotoxicity against human HCC2998 cells after 48 hrs by SRB assay; conditions: HCC 2998, 48 h; procedure, shortened: as §2
DU-145 = test: Cytotoxicity against human DU145 cells after 48 hrs by SRB assay; conditions: DU-145, 48 h; procedure, shortened: as §2
A549 = test: Cytotoxicity against human A549/ATCC cells after 48 hrs by SRB assay; conditions: A549, 48 h; for CC50: read-out: LC50 (the source's name); procedure, shortened: as §2
RXF 393 = test: Cytotoxicity against human RXF393 cells after 48 hrs by SRB assay; conditions: RXF 393, 48 h; procedure, shortened: as §2
OVCAR-5 = test: Cytotoxicity against human OVCAR5 cells after 48 hrs by SRB assay; conditions: OVCAR-5, 48 h; procedure, shortened: as §2
CCRF-CEM = test: Cytotoxicity against human CCRF-CEM cells after 48 hrs by SRB assay; procedure, shortened: as §2
[1] = Cytotoxicity against human EKVX cells after 48 hrs by SRB assay; procedure, shortened: as §2
NCI-H23 = test: Cytotoxicity against human NCI-H23 cells after 48 hrs by SRB assay; conditions: NCI-H23, 48 h; for CC50: read-out: LC50 (the source's name); procedure, shortened: as §2
HL-60(TB) = test: Cytotoxicity against human HL-60(TB) cells after 48 hrs by SRB assay; conditions: HL-60, 48 h; for CC50: read-out: LC50 (the source's name); procedure, shortened: as §2
UO-31 = test: Cytotoxicity against human UO31 cells after 48 hrs by SRB assay; conditions: UO-31, 48 h; procedure, shortened: as §1
SF-268 = test: Cytotoxicity against human SF268 cells after 48 hrs by SRB assay; conditions: SF-268, 48 h; procedure, shortened: as §2
SK-MEL-2 = test: Cytotoxicity against human SK-MEL-2 cells after 48 hrs by SRB assay; conditions: SK-MEL-2, 48 h; procedure, shortened: as §2
NCI-H226 = test: Cytotoxicity against human NCI-H226 cells after 48 hrs by SRB assay; conditions: NCI-H226, 48 h; procedure, shortened: as §2
HOP-92 = test: Cytotoxicity against human HOP92 cells after 48 hrs by SRB assay; conditions: HOP-92, 48 h; procedure, shortened: as §2
ACHN = test: Cytotoxicity against human ACHN cells after 48 hrs by SRB assay; conditions: for CC50: read-out: LC50 (the source's name); procedure, shortened: as §2
SF-539 = test: Cytotoxicity against human SF539 cells after 48 hrs by SRB assay; conditions: SF-539, 48 h; for CC50: read-out: LC50 (the source's name); procedure, shortened: as §2
OVCAR-4 = test: Cytotoxicity against human OVCAR4 cells after 48 hrs by SRB assay; conditions: OVCAR-4, 48 h; procedure, shortened: as §2
SNB-75 = test: Cytotoxicity against human SNB75 cells after 48 hrs by SRB assay; conditions: SNB-75, 48 h; procedure, shortened: as §1
HOP-62 = test: Cytotoxicity against human HOP62 cells after 48 hrs by SRB assay; conditions: HOP-62, 48 h; procedure, shortened: as §2
Plasmodium falciparum = test: Antimalarial activity against Plasmodium falciparum NF54 infected in human serum at 20 ug/ml after 48 hrs by fluorometric method
Procedure, shortened: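 Asynchronous P. falciparum NF54 at 1.5–2% parasitemia, 5% hematocrit in RPMI with 10% human serum, exposed 48 h at 37 °C under 90% N2/5% CO2/5% O2 at the stated concentration; parasite DNA stained with ethidium bromide after proteinase K lysis; viability % = (Flu treated − medium)/(Flu untreated − medium) ×100; triplicate.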

MCF7 = test: Cytotoxicity against human MCF7 cells after 48 hrs by SRB assay; conditions: MCF7, 48 h; for CC50: read-out: LC50 (the source's name); procedure, shortened: as §2
NCI-H522 = test: Cytotoxicity against human NCI-H522 cells after 48 hrs by SRB assay; conditions: NCI-H522, 48 h; for CC50: read-out: LC50 (the source's name); procedure, shortened: as §2
UACC-62 = test: Cytotoxicity against human UACC62 cells after 48 hrs by SRB assay; conditions: UACC-62, 48 h; for CC50: read-out: LC50 (the source's name); procedure, shortened: as §1
NCI-H460 = test: Cytotoxicity against human NCI-H460 cells after 48 hrs by SRB assay; conditions: NCI-H460, 48 h; procedure, shortened: as §2
UACC-257 = test: Cytotoxicity against human UACC257 cells after 48 hrs by SRB assay; conditions: UACC-257, 48 h; procedure, shortened: as §1
OVCAR-3 = test: Cytotoxicity against human OVCAR3 cells after 48 hrs by SRB assay; conditions: OVCAR-3, 48 h; procedure, shortened: as §2
SN12C = test: Cytotoxicity against human SN12C cells after 48 hrs by SRB assay; procedure, shortened: as §2
RPMI-8226 = test: Cytotoxicity against human RPMI8226 cells after 48 hrs by SRB assay; conditions: RPMI-8226, 48 h; procedure, shortened: as §2

## COc1ccc(C2CC(c3cccc(Nc4ccnc5cc(Cl)ccc45)c3)=NN2C=O)cc1 (stereo not drawn)
SNB-19
  GI50: 0.87 µM
  LC50: > 100 µM
SW-620
  GI50: 0.36 µM
  LC50: > 100 µM
Hs-578T
  GI50: 0.36 µM
  LC50 (50% net cell kill): > 100 µM
MDA-MB-231
  GI50: 3.19 µM
  LC50 (concentration killing 50% of cells present at time zero): > 100 µM
MDA-MB-435
  GI50: 0.14 µM
  LC50: > 100 µM
T47D
  GI50: 0.53 µM
  LC50 (concentration giving 50% cell kill relative to time zero): > 100 µM
HCC 2998
  GI50: 1.32 µM
  LC50: > 100 µM
DU-145
  GI50: 1.35 µM
  LC50 (concentration killing 50% of cells): > 100 µM
A549
  GI50: 0.57 µM
  CC50: > 100 µM
RXF 393
  GI50: 0.85 µM
  LC50 (concentration killing 50% of cells): > 100 µM
OVCAR-5
  GI50: 3.51 µM
  LC50: > 100 µM
CCRF-CEM
  GI50: 0.68 µM
  LC50 (concentration killing 50% of cells relative to time zero): > 100 µM
[1]
  GI50: 0.64 µM
  LC50: > 100 µM
NCI-H23
  GI50: 0.95 µM
  CC50: > 100 µM
HL-60(TB)
  GI50: 0.25 µM
  CC50: 5.28 µM
UO-31
  GI50: 0.85 µM
  LC50: > 100 µM
SF-268
  GI50: 2.56 µM
  LC50: > 100 µM
SK-MEL-2
  GI50: 0.49 µM
  LC50: > 100 µM
NCI-H226
  GI50: 41.6 µM
  LC50 (50% lethal concentration): > 100 µM
HOP-92
  GI50: > 100 µM
  LC50 (concentration killing 50% of cells): > 100 µM
ACHN
  GI50: 0.87 µM
  CC50: > 100 µM
SF-539
  GI50: 0.61 µM
  CC50: 66.2 µM
OVCAR-4
  GI50: 0.89 µM
  LC50: > 100 µM
SNB-75
  GI50: 0.33 µM
  LC50 (50% net cell kill): > 100 µM
HOP-62
  GI50: 0.66 µM
  LC50 (50% lethal concentration): > 100 µM
Plasmodium falciparum
  inhibition at 20 µg/mL: 4.1%
MCF7
  GI50: 0.37 µM
  CC50: > 100 µM
NCI-H522
  GI50: 0.3 µM
  CC50: > 100 µM
UACC-62
  GI50: 0.67 µM
  CC50: > 100 µM
NCI-H460
  GI50: 0.4 µM
  LC50: > 100 µM
UACC-257
  LC50: > 100 µM
OVCAR-3
  GI50: 0.47 µM
  LC50: 77.4 µM
SN12C
  GI50: 0.78 µM
  LC50 (50% net cell kill relative to time zero): > 100 µM
RPMI-8226
  GI50: 16.7 µM
  LC50 (concentration killing 50% of cells): > 100 µM

## COc1cc(C2CC(c3cccc(Nc4ccnc5cc(Cl)ccc45)c3)=NN2C=O)cc(OC)c1OC (stereo not drawn)
SNB-19
  GI50: 3.42 µM
  LC50: > 100 µM
SW-620
  GI50: 0.47 µM
  LC50: > 100 µM
Hs-578T
  GI50: 0.68 µM
  LC50 (50% net cell kill): > 100 µM
MDA-MB-231
  GI50: 1.6 µM
  LC50 (concentration killing 50% of cells present at time zero): > 100 µM
MDA-MB-435
  GI50: 0.22 µM
  LC50: > 100 µM
T47D
  GI50: 0.65 µM
  LC50 (concentration giving 50% cell kill relative to time zero): 69.3 µM
HCC 2998
  GI50: 2.16 µM
  LC50: > 100 µM
DU-145
  GI50: 2.68 µM
  LC50 (concentration killing 50% of cells): > 100 µM
A549
  GI50: 0.66 µM
  CC50: > 100 µM
RXF 393
  GI50: 1.54 µM
  LC50 (concentration killing 50% of cells): 73.4 µM
OVCAR-5
  GI50: 4.32 µM
  LC50: > 100 µM
CCRF-CEM
  GI50: 0.65 µM
  LC50 (concentration killing 50% of cells relative to time zero): > 100 µM
[1]
  GI50: 0.98 µM
  LC50: > 100 µM
NCI-H23
  GI50: 1.38 µM
  CC50: > 100 µM
HL-60(TB)
  GI50: 0.26 µM
  CC50: 3.97 µM
UO-31
  GI50: 1.3 µM
  LC50: > 100 µM
SF-268
  GI50: 2.55 µM
  LC50: > 100 µM
SK-MEL-2
  GI50: 0.73 µM
  LC50: 50.1 µM
NCI-H226
  GI50: 2.2 µM
  LC50 (50% lethal concentration): > 100 µM
HOP-92
  GI50: 2.75 µM
  LC50 (concentration killing 50% of cells): > 100 µM
ACHN
  GI50: 1.27 µM
  CC50: > 100 µM
SF-539
  GI50: 0.81 µM
  CC50: 55.5 µM
OVCAR-4
  GI50: 1.13 µM
  LC50: > 100 µM
SNB-75
  GI50: 0.38 µM
  LC50 (50% net cell kill): 51 µM
HOP-62
  GI50: 1.12 µM
  LC50 (50% lethal concentration): 66.5 µM
Plasmodium falciparum
  inhibition at 20 µg/mL: 24.6%
MCF7
  GI50: 0.37 µM
  CC50: > 100 µM
NCI-H522
  GI50: 0.75 µM
  CC50: > 100 µM
UACC-62
  GI50: 0.72 µM
  CC50: 84 µM
NCI-H460
  GI50: 0.42 µM
  LC50: > 100 µM
UACC-257
  GI50: 1.4 µM
  LC50: > 100 µM
OVCAR-3
  GI50: 0.52 µM
  LC50: 6.06 µM
SN12C
  GI50: 0.78 µM
  LC50 (50% net cell kill relative to time zero): > 100 µM
RPMI-8226
  GI50: 8.83 µM
  LC50 (concentration killing 50% of cells): > 100 µM
